The values that follow come from ChEMBL document CHEMBL1121721 (J Med Chem, 1981).

pIC50: −log10 of the molar value.

For one assay, the target named is Mu-type opioid receptor (Cavia porcellus, UniProt P97266). The assay can be described thus: Inhibitory potency against Opioid receptor mu 1 in longitudinal muscle preparation of guinea pig ileum. Format: tissue-based. Put shortly:
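Guinea pig ileum was electrically stimulated to contract, and inhibition was measured at six concentrations per compound, with six to eight assays each. Methionine-enkephalin served as the internal standard in every assay. IC50 was obtained by regression analysis.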

The test system of assay [1] is Mus musculus. Put plainly: Analgesic activity of compound (1.98 nM) in mice after icv administration. Format: functional. Put shortly: (§1)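 Swiss mice (20–22 g) got icv injections of compound freshly dissolved in saline, in a constant 5 μL. Hind-paw lick latency on a 65 ± 1 °C hot plate was read 15 min after injection. Animals with control latency above 9 s were rejected. Values are mean ± SEM, with n per group.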

Assay [2] is filed under the species Mus musculus. The assay can be described thus: Relative potency of compound verses morphine for analgesic activity in mice. Format: functional.
Assay [3] in a line: Ratio of IC50 evaluated in GPI to MVD. The assay is classed as functional. Put shortly:
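IC50 values were determined on electrically stimulated guinea pig ileum and on mouse vas deferens. Each used six concentrations with six to eight assays each, methionine-enkephalin as internal standard, and regression analysis. The ratio is GPI IC50 over MVD IC50.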

Assay [4] deals with Delta-type opioid receptor (Mus musculus, UniProt P32300). The assay can be described thus: Inhibitory potency against delta Opioid receptor delta 1 in longitudinal muscle preparation of mouse vas deferens.
Sequence of Delta-type opioid receptor (P32300 whole entry): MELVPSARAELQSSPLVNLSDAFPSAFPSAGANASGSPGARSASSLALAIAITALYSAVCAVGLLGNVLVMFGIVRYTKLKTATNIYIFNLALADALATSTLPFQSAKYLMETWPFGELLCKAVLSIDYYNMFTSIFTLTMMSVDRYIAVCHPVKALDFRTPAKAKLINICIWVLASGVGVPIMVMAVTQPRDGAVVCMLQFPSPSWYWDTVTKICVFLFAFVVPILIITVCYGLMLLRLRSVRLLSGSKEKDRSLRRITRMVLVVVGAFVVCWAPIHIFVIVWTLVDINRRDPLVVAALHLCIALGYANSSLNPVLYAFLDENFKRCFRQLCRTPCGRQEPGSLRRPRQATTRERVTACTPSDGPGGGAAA
Assay [5] concerns Mus musculus. Put plainly: Analgesic activity of compound (1.46 nM) in mice after icv administration. The assay is classed as functional. The procedure, abridged:
as §1

The test system of assay [6] is Mus musculus. The assay can be described thus: Analgesic activity of compound (1.46+naloxone) in mice after icv administration. Format: functional. Put shortly: (§2)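 Swiss mice (20–22 g) got naloxone 1 mg/kg sc or diprenorphine 0.5 mg/kg sc 15 min before icv compound, given in saline in a constant 5 μL. Hind-paw lick latency on a 65 ± 1 °C hot plate was read 15 min after icv injection. Mice with control latency over 9 s were excluded. Values are mean ± SEM, with n.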

Assay [7] has as its system Mus musculus. The assay can be described thus: Analgesic activity of compound (1.46+diprenorphine) in mice after icv administration. Format: functional. The procedure, abridged: as §2
The test system of assay [8] is Mus musculus. The assay can be described thus: Analgesic activity of compound (2.66 nM) in mice after icv administration. The assay is classed as functional. The procedure, abridged: as §1
The test system of assay [9] is Mus musculus. Put plainly: Analgesic activity of compound (1.45 nM) in mice after icv administration. Format: functional. The procedure, abridged: as §1
Assay [10] deals with Mus musculus. Put plainly: Analgesic activity of compound (1.48 nM) in mice after icv administration. Format: functional. Put shortly:
as §1

Sequence of Mu-type opioid receptor (P97266 whole entry): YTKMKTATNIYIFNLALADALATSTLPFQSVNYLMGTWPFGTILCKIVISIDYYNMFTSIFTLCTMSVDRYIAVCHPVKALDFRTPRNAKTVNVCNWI

On to `CSCC[C@H](NC(=O)[C@H](Cc1ccccc1)NC(=O)CNC(=O)CNC(=O)[C@@H](N)Cc1ccc(O)cc1)C(=O)O`, for which the pIC50 (in general, −log10 of the IC50, conventionally taken in molar units) on Mu-type opioid receptor is 6.70.
With `CC(C)CC(C)NC(=O)CNC(=O)[C@H](C)NC(=O)[C@@H](N)Cc1ccc(O)cc1` (stereo not given in full), the “Hind-paw lick latency time” value in the assay with Mus musculus [1] amounted to 25 s. The same compound gave a Relative potency in the assay filed under Mus musculus [2] of 1. Also, in [3], the Ratio came out at 0.15. Besides, the pIC50 in assay [4] is 5.91; against Mu-type opioid receptor, 6.74.
For the compound `CC(C)C[C@H](NC(=O)[C@H](Cc1ccccc1)NC(=O)CNC(=O)[C@H](CO)NC(=O)[C@@H](N)Cc1ccc(O)cc1)C(=O)N[C@H](C(=O)O)[C@@H](C)O`, the “Hind-paw lick latency time” value is listed as 32.6 s with Mus musculus [5], 10.5 s in the assay on Mus musculus [6] and 6.6 s in the assay on Mus musculus [7]. This compound also had a negative logarithm of the IC50 (pIC50) against Mu-type opioid receptor of 6.44.
Turning to `C[C@H](NC(=O)[C@@H](N)Cc1ccc(O)cc1)C(=O)NCC(=O)N(C)[C@@H](Cc1ccccc1)C(=O)N[C@@H](CC[S+](C)[O-])C(=O)O` (stereo not given in full), the Relative potency in the assay filed under Mus musculus [2] was greater than 100. Further, the Ratio in assay [3] is 0.46. In addition, the pIC50 in assay [4] was 7.80; against Mu-type opioid receptor, 8.14.
At Mu-type opioid receptor, `CC(C)C[C@@H](NC(=O)[C@H](Cc1ccccc1)NC(=O)CNC(=O)[C@@H](C)NC(=O)[C@@H](N)Cc1ccc(O)cc1)C(=O)O` [DADLE] showed a negative logarithm of the IC50 (pIC50) of 7.32.
For `CN1CC[C@]23c4c5ccc(O)c4O[C@H]2[C@@H](O)C=C[C@H]3[C@H]1C5` [MORPHINE], the “Hind-paw lick latency time” value with Mus musculus [8] is on record as 25.2 s.
On to H-YAGFMT-OH, for which the Relative potency in the assay filed under Mus musculus [2] was determined as 2. Also, the Ratio in [3] came out at 220. The pIC50 was 8.96 in [4] and 6.62 against Mu-type opioid receptor. For the same compound, the “Hind-paw lick latency time” value in the assay on Mus musculus [9] amounted to 29.3 s.
Take H-YGGFMT-OH: the “Hind-paw lick latency time” value with Mus musculus [10] amounted to 6.5 s. The compound also registered a Relative potency in the assay filed under Mus musculus [2] greater than 0.1. Besides, the Ratio in assay [3] stood at 62. Further, the pIC50 in assay [4] was 8.21; against Mu-type opioid receptor, 6.42.
Consider H-YMGFP-NH2, for which the Relative potency in the assay filed under Mus musculus [2] is 25. Further, in assay [3], the Ratio is 0.95. Further, the results for the pIC50 (in [4]; against Mu-type opioid receptor) were 7.64 and 7.66, respectively.
